Experimental data reported in ChEMBL document CHEMBL1121509, “Metabolic N-hydroxylation. Use of substituent variation to modulate the in vitro bioactivation of 4-acetamidostilbenes” (J Med Chem, 1980).

How the values were obtained:
Type in all cases: ADME
Conditions in all cases: microsomes
[1] = Compound was evaluated for the apparent kinetic constant (Km) for the microsomal oxidation (hydroxamic acid metabolite)
[2] = Compound was evaluated for the kinetic constant (Vmax) for the microsomal oxidation (hydroxamic acid metabolite)
[3] = Selectivity ratio of Vmax and Km for microsomal oxidation (hydroxamic acid metabolite)
Outline: (§1)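 V/K computed as Vmax/Km, an apparent first-order rate constant […], from Wilkinson-fitted kinetic constants of 10-min, 37 °C liver microsomal incubations with NADPH-generating system and paraoxon; metabolites quantified by TLC and dual-label (¹⁴C/³H) radiochemical assay.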

[4] = Compound was evaluated for the apparent kinetic constant (Km) for the microsomal oxidation (4'-hydroxy metabolite)
[5] = Compound was evaluated for the kinetic constant (Vmax) for the microsomal oxidation (4'-hydroxy metabolite); Values are pmol(1/mg of microsomal protein)min
[6] = Compound was evaluated for the kinetic constant (Vmax) for the microsomal oxidation (hydroxamic acid metabolite); Values are pmol(1/mg of microsomal protein)min; parameters: unit: pmol/min/mg protein
[7] = Selectivity ratio of Vmax and Km for microsomal oxidation (4'-hydroxy metabolite); outline: as §1
[8] = Compound was evaluated for the apparent kinetic constant (Km) for the microsomal oxidation (omega-1 hydroxy metabolite)
[9] = Selectivity ratio of Vmax and Km for microsomal oxidation (omega-1 hydroxy metabolite); outline: as §1
[10] = Compound was evaluated for the kinetic constant (Vmax) for the microsomal oxidation (omega-1 hydroxy metabolite); Values are pmol(1/mg of microsomal protein)min
[11] = Selectivity ratio of Vmax and Km for microsomal oxidation; outline: as §1
[12] = Compound was evaluated for the apparent kinetic constant (Km) for the microsomal oxidation (hydroxymethyl metabolite)
[13] = Compound was evaluated for the kinetic constant (Vmax) for the microsomal oxidation (hydroxymethyl metabolite); Values are pmol(1/mg of microsomal protein)min
[14] = Compound was evaluated for the apparent kinetic constant (Km) for the microsomal oxidation (glycolamide metabolite)
[15] = Compound was evaluated for the kinetic constant (Vmax) for the microsomal oxidation (glycolamide metabolite); Values are pmol(1/mg of microsomal protein)min
[16] = Selectivity ratio of Vmax and Km for microsomal oxidation (glycolamide metabolite); outline: as §1

Km [1] [µM]	Vmax [6]	Compound	Ratio [3]	Ratio [11]	other results
60	–	CC(=O)Nc1ccc(/C=C/c2ccc(C)cc2)cc1	4.05	–	Vmax [2]: 243
2800	2767	CC(=O)Nc1ccc(/C=C/c2ccccc2)cc1	0.99	–	Km [4]: 500 µM; Vmax [5]: 467; Ratio [7]: 0.93
1200	330	CCCCOc1ccc(/C=C/c2ccc(NC(C)=O)cc2)cc1	0.28	–	Km [8]: 1100 µM; Ratio [9]: 0.48; Vmax [10]: 530
310	677	CC(=O)Nc1ccc(/C=C/c2ccc(C#N)cc2)cc1	–	2.18	–
–	–	CC(=O)Nc1ccc(/C=C/c2ccc(C(C)(C)C)cc2)cc1	–	12.54	Km [12]: 90 µM; Vmax [13]: 1129
2900	88	CC(=O)Nc1ccc(/C=C/c2ccc(F)cc2)cc1	0.03	–	Km [14]: 3300 µM; Vmax [15]: 27; Ratio [16]: 0.008
3300	98	CC(=O)Nc1ccc(/C=C/c2ccc(Cl)cc2)cc1	0.03	–	Km [14]: 3500 µM; Vmax [15]: 17; Ratio [16]: 0.005
1900	457	CC(=O)Nc1ccc(/C=C/c2ccc(Br)cc2)cc1	–	0.24	–
